Reference: ChEMBL document CHEMBL1156500, “Characterization of the metabolic activation of hepatitis C virus nucleoside inhibitor beta-D-2'-Deoxy-2'-fluoro-2'-C-methylcytidine (PSI-6130) and identification of a novel active 5'-triphosphate species” (J Biol Chem, 2007)

Legend:
[1] = tested on: Hepatitis C virus; assay: Inhibition of RNA synthesis activity of […]
[2] = tested on: Hepatocyte; assay: Drug uptake in human hepatocyte assessed as time needed for triphosphate to be reduced to half of maximum level; assay type: ADME, cell-based, Liver; conditions: hepatocytes
Outline: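 Hepatocytes from 4 donors were loaded for 24 h with 2 μM 3H-drug (10 μCi/ml), washed, and placed in drug-free medium. Duplicate samples were taken 0–72 h later and analysed for triphosphates by radio-HPLC. Half-life came from a single-phase exponential decay fit, mean ± S.D. (n = 4).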

[3] = tested on: Hepatitis C virus; assay: Inhibition of RNA synthesis activity of […] 1b Con1 replicase; parameters: species or system Hepatitis C virus subtype 1b
Outline: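 Membrane-associated native replication complexes were isolated from 2209-23 replicon cells, with 20 μl reactions. One format used 2.5×10^6 cell equivalents for 60 min. The other used 3.1×10^6 cell equivalents for 90 min in 50 mM HEPES pH 7.5, 5 mM MgCl2, actinomycin D, 1 mM ATP/GTP/CTP, 0.4 μM [α-33P]UTP and a creatine phosphate regeneration system.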

t1/2 [2] [h]	IC50 ([1]; Hepatitis C virus, Con1) [nM]	IC50 [3] [nM]	Structure (SMILES)	Km ([1]; Hepatitis C virus subtype 1b, Con1) [µM]	Ki [1] [nM]
–	–	–	Nc1ccn([C@@H]2O[C@H](COP(=O)(O)OP(=O)(O)OP(=O)(O)O)[C@@H](O)[C@H]2O)c(=O)n1	0.22	–
4.7	130	340	C[C@@]1(F)[C@H](O)[C@@H](COP(=O)(O)OP(=O)(O)OP(=O)(O)O)O[C@H]1n1ccc(N)nc1=O [PSI-6130-TP]	–	23
